Published values collected from several papers.
Lines come from different studies, so protocols differ.
Target: Mitogen-activated protein kinase 7 (MAPK7, Homo sapiens, UniProt Q13164)

CCN1CCN(Cc2ccc(C(=O)Nc3ccc(C)c(Oc4ccc5c(c4)CC(=O)N5)c3)cc2C(F)(F)F)CC1 — remaining binding (binding; competition with immobilised ligand; 1 µM): 100%
Cc1cnc(Nc2ccc(C(=O)N3CCC(N4CCCC4)CC3)cc2)nc1-c1cc2ccccc2s1 — remaining binding (binding; competition with immobilised ligand; 1 µM): 21%
N[C@@H]1CCN(c2nccc(-c3cnn4ncccc34)n2)C1 — remaining binding (binding; 1 µM): 100%
CS(=O)(=O)N1CCCC(NC(=O)[C@H](CCC2CCCCC2)NC(=O)c2ccc(CNC(=O)c3cnc4ccccn34)cc2)C1 (stereo partly shown) — remaining binding (cell-free assay; competition with immobilised ligand; 0.1 µM): 94%
CN(c1nccc(-c2cnn3ncccc23)n1)C1CC1 — remaining binding (binding; 1 µM): 100%
O=C(c1ccc(Nc2nccc(-c3cc4ccccc4s3)n2)cc1)N1CCC(N2CCCC2)CC1 — remaining binding (binding; competition with immobilised ligand; 1 µM): 100%
N#Cc1ccc(Nc2ccc3[nH]c(=O)[nH]c3c2)c(Cl)c1 — remaining binding (cell-free assay; competition with immobilised ligand; 1 µM): 100%
O=C(Nc1c[nH]nc1C(=O)NC1CCNCC1)c1cc(F)cc(F)c1 — remaining binding (binding; competition with immobilised ligand; 1 µM): 83%
CNC(=O)Nc1ccc2c(c1)[C@@]1(CC2)OC(=O)N(CC(=O)N(Cc2ccc(F)cc2)[C@@H](C)C(F)(F)F)C1=O — remaining binding (cell-free assay; competition with immobilised ligand; 1 µM): 85%
O=C(NCCCN1CCOCC1)c1ccc(Nc2nccc(-c3cc4ccccc4s3)n2)cc1 — remaining binding (binding; competition with immobilised ligand; 1 µM): 87%
FC(F)(F)Oc1cccc(-c2cnc3ccc(-c4ccncc4)nn23)c1 — remaining binding (cell-free assay; competition with immobilised ligand; 5 µM): 99%
COc1ccnn2ncc(-c3ccnc(N(C)C)n3)c12 — remaining binding (binding; 1 µM): 100%
FC(F)(F)c1ccc2c(c1)nc(-c1cccnc1)n2C1CC1 — remaining binding (cell-free assay; competition with immobilised ligand; 1 µM): 100%
CN(CCCC(F)(F)F)c1nccc(-c2cnn3ncccc23)n1 — remaining binding (binding; 1 µM): 100%
COc1cnc(Nc2cccc(S(N)(=O)=O)c2)nc1N1CCN(c2ccccc2)C(=O)C1 — remaining binding (binding; competition with immobilised ligand; 1 µM): 100%
F[C@@H]1CCN(c2nccc(-c3cnn4ncccc34)n2)C1 — remaining binding (binding; 1 µM): 100%
CN(C)C(=O)Cn1cc(-c2nc([C@@](C)(c3ccc(-c4cnc(N)nc4)cc3)C3CC3)no2)cn1 — remaining binding (cell-free assay; competition with immobilised ligand; 1 µM): 90%
C[C@@H]1CCN(c2nccc(-c3cnn4ncccc34)n2)C1 — remaining binding (binding; 1 µM): 100%
Cc1noc([C@H]2C[C@@H](c3ccc(C(F)(F)F)cc3)CN(C(=O)N3CCS(=O)(=O)C3)C2)n1 — remaining binding (cell-free assay; competition with immobilised ligand; 1 µM): 87%
Nc1ncc2c(n1)-c1c([nH]c3ccc(C#CC4CC4)cc13)CCCC2 — remaining binding (binding; competition with immobilised ligand; 1 µM): 85%
Cc1cnn2ncc(-c3ccnc(N(C)C)n3)c2c1 — remaining binding (binding; 1 µM): 96%
O=C(Nc1cnc(Oc2ccc(F)cc2)nc1)N1CCc2ncccc2[C@@H]1c1ccc(F)cc1 — remaining binding (cell-free assay; competition with immobilised ligand; 1 µM): 96%
